# Furin inhibitor – human furin inhibition. P09958. purified furin, fluorogenic substrate cleavage. inhibition, % at 20 µM or 30 µM. hit rate 0.061% among 220,000; in the data active means inhibition above about 25%
# RBBP9 inhibitor – blocks human serine hydrolase RBBP9; recombinant RBBP9, FP-Rh probe fluorescence polarization; inhibition, % at 7.94 µM; hit rate 0.2% among 220,000; AID 1515;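 active means inhibition above the campaign mean of all tested compounds plus 3 SD, cut at about 14% in these data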
# Target sequence (O75884 whole entry, looked up): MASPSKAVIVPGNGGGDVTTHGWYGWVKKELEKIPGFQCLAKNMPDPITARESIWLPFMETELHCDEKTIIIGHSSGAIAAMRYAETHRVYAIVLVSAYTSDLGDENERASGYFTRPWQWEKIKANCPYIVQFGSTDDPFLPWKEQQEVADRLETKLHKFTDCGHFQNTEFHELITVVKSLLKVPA
#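 Test system: recombinant human RBBP9. Quantity: 2.5 µM RBBP9 dispensing solution, before mixing. Detection: FP readout at 525/598 nm. Reagent: Serine-hydrolase probe FP-Rh, 375 nM pre-mixing. Measure: % inhibition. Control set: DMSO-treated enzyme wells and wells lacking RBBP9. Buffer or medium: Tris-NaCl-Pluronic buffer, pH 8.0. Times: preincubation 30 min plus labeling 45 min at 25 °C.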
# p47phox inh – p47phox (human) inhibition. P14598. p47phox/p22phox peptide binding, fluorescence polarization, 2 h. inhibition, % at 24.7 µM. hit rate 0.53% among 220,000. AID 1274;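 active means inhibition above about 30%, limit read from the data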
# m-calpain inh – inhibitors of pig calpain II. purified calpain II, fluorogenic peptide substrate, 30 min. inhibition, % at 16 µM. hit rate 0.37% among 220,000. AID 1236;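 active means inhibition above about 50%, limit read from the data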
# Hits are given with their value; - = inactive; . = no result given; + = active, no number. This is a sample that favours compounds with a hit; in the whole collection about 1.1% have one here.
SMILES,Furin inhibitor,RBBP9 inhibitor,p47phox inh,m-calpain inh
Cc1cccc(NC(=O)C(Cc2ccccc2)n2cccc2)c1 (stereo not drawn),-,-,-,-
N#CC1(C#N)CC(C=O)=C(N)C1(C#N)CC(=O)C12CC3CC(CC(C3)C1)C2 (stereo not drawn),-,-,-,-
COc1ccc(-c2nnc(NC(=O)CSc3ccc(Cl)cc3)s2)cc1OC,-,-,40.5,-
COc1ccc(-n2nnc3c(=O)n(CC(=O)N4CCCC4)cnc32)cc1,-,-,-,-
Cc1ccc(NC2OC(CO)C(O)C2O)cc1[N+](=O)[O-] (stereo not drawn),-,-,-,84.9
CC(C)Sc1nc2c([nH]c3ccccc32)c(=O)n1C,-,-,-,81.9
Cc1cc(C)c2c(=O)n(CC(=O)NC3CCCC3)sc2n1,-,-,42.0,-
Cc1ccc(NC2OC(C(O)CO)C(O)C2O)cc1[N+](=O)[O-] (stereo not drawn),-,-,-,-
O=C1NCCCC2c3cc(O)c4ccccc4c3OC12N1CCCCC1 (stereo not drawn),-,-,30.0,-
CCc1ccc2c(c1)C(c1ccc(N3CCOCC3)cc1)=NNC(c1ccncc1)=N2,-,-,-,-
Nc1cc(S(=O)(=O)N2CCCCC2)ccc1Oc1ccc(Cl)cc1,-,-,-,63.5
Cc1nc(N2CCN(c3ccccc3)CC2)nc2c1C(=O)CC(c1ccccc1)C2 (stereo not drawn),-,-,-,-
Cc1cc(C)n(C(=O)c2sc3cc(F)ccc3c2Cl)n1,-,-,-,-
S=C1Cc2ccccc2N1,-,-,-,55.2
Cc1occc1C(=O)Nc1cccc([N+](=O)[O-])c1C,-,-,-,-
Cc1ccccc1-n1c(-c2ccc(Cl)cc2)cnc1SCC(=O)NC1CCS(=O)(=O)C1 (stereo not drawn),-,-,-,-
O=C(NCC(c1ccco1)N1CCCCC1)c1ccc2c(c1)S(=O)(=O)c1ccccc1C2=O (stereo not drawn),-,-,-,-
CCOC(=O)C(C)Sc1nc2c([nH]c3ccccc32)c(=O)n1C (stereo not drawn),-,-,-,-
CCOc1ccccc1NS(=O)(=O)c1ccc2c(c1)n(C)c(=O)c(=O)n2C,-,-,-,-
O=C(Nc1ccc(O)cc1)C1CC=CCC1 (stereo not drawn),-,-,56.4,-
Cc1ccc(NCC(=O)N/N=C/c2c[nH]c3ccccc23)cc1,-,-,-,70.0
CC(C)N1C/C(=C/c2cccnc2)C(=O)/C(=C/c2cccnc2)C1,-,-,-,-
O=c1c2c(-c3ccccc3)csc2nc2c3ccccc3c(NCCN3CCOCC3)nn12,-,-,74.2,-
CCc1ccc2c(c1)C(c1ccc([N+](=O)[O-])cc1)=NNC(c1ccc(C)cc1)=N2,-,-,-,60.8
Cc1csc(NC(=O)CSc2nnc(-c3ccncc3)n2C)n1,-,-,41.4,-
SMILES,Furin inhibitor,RBBP9 inhibitor,p47phox inh,m-calpain inh
CC(C(=O)NCc1ccc(F)cc1)c1ccc([N+](=O)[O-])cc1 (stereo not drawn),-,-,-,-
CCN(CC(=O)NCc1cccs1)S(=O)(=O)c1cccc(C(C)=O)c1,-,-,-,-
CCOC(=O)N1CCN(C(=O)CSCC(=O)Nc2nc(-c3ccc(-c4ccccc4)cc3)cs2)CC1,-,-,61.8,-
N#Cc1c(NCCN)nc(-c2ccccc2)c2c1CCCC2,-,-,42.1,-
CCOc1c(CNCCNC(=O)c2nonc2N)cccc1OC,-,-,-,-
CCN(CC(=O)NC1CCS(=O)(=O)C1)S(=O)(=O)c1cccc(C(C)=O)c1 (stereo not drawn),-,-,43.0,-
CCN1CC2=C(OC(N)=C(C#N)C2c2ccccc2)/C(=C\c2ccccc2)C1 (stereo not drawn),-,-,-,-
Cc1cc2ncn(-c3ncnc4sc5c(c34)CCC(C)C5)c2cc1C (stereo not drawn),-,-,-,66.3
O=C(O)c1cccc(N2C(=O)/C(=C/c3ccc(SCc4ccc(Cl)cc4)o3)SC2=S)c1,-,-,-,69.3
CNC(=O)OCc1cccc(COC(=O)NC)n1,-,-,39.1,-
CCc1ccc2nc(N3C(=O)c4oc5ccccc5c(=O)c4C3c3ccc(OC)c(OC)c3)sc2c1 (stereo not drawn),-,-,37.8,-
CCOC(=O)C1C(=O)CC(=O)CC1CC(C)SCC (stereo not drawn),-,-,79.3,-
CC(C)N1CC2=C(OC(N)=C(C#N)C2c2cccnc2)/C(=C/c2cccnc2)C1 (stereo not drawn),-,-,77.1,-
O=C(CSc1nc(-c2ccc(F)cc2)nc2c1Cc1ccccc1O2)Nc1cccc(C(=O)O)c1,-,-,-,59.0
CCCC1(C(=O)OCC)NC(c2ccco2)C2C(=O)N(C)C(=O)C21 (stereo not drawn),-,-,-,-

# Assay outcomes deposited in PubChem BioAssay by several laboratories.
